Calls of active or inactive are those of the source. No cut-off for these calls is given here.
Tests used:
[1] = Partition coefficient (logP); type: physicochemical; conditions: octanol/water
PC-12 [2] = test: Tested for the intracellular Ca+2 release in PC12 cells; - = No release; type: functional, cell-based; conditions: Rattus norvegicus
Summary of the method: (§1)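 Fluo-4-loaded cells treated with drug at 80 μM for 10 min and monitored for Ca2+ release from intracellular stores. Clotrimazole is the positive control. Scored +, ± or −.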

PC-12 [3] = test: Phosphorylation of eukaryotic initiation factor 2 alpha (eIF2alpha) in PC12 cells, - = No phosphorylation; type: functional, cell-based; conditions: Rattus norvegicus
Summary of the method: (§2)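 Cells treated with drug at 15 μM for 2 h. Extracts western blotted with anti-phospho-Ser51 eIF2α antibody. Tro is the positive control and DMSO the negative control. Scored +, ± or −.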

PC-12 [4] = test: Concentration required for 50% inhibition of cell proliferation in PC12 cells using sulforhodamine B assay; type: functional, cell-based; conditions: Rattus norvegicus
Summary of the method: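 Sulforhodamine B proliferation assay; cells exposed to drug for 5 days across 0.5 to 100 μM. IC50 is the concentration giving 50% inhibition of proliferation.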

PC-12 [5] = test: Phosphorylation of eukaryotic initiation factor 2 alpha (eIF2alpha) in PC12 cells, +/- = Insignificant phosphorylation; type: functional, cell-based; conditions: Rattus norvegicus; summary of the method: as §2
PC-12 [6] = test: Phosphorylation of eukaryotic initiation factor 2 alpha (eIF2alpha) in PC12 cells, + = Phosphorylation; type: functional, cell-based; conditions: Rattus norvegicus; summary of the method: as §2
PC-12 [7] = test: Tested for the intracellular Ca+2 release in PC12 cells; + = Release; type: functional, cell-based; conditions: Rattus norvegicus; summary of the method: as §1
PC-12 [8] = test: Tested for the intracellular Ca+2 release in PC12 cells; +/- = Insignificant release; type: functional, cell-based; conditions: Rattus norvegicus; summary of the method: as §1

logP ([1]; read-out: logP)	logP [1]	SMILES	Activity (PC-12 [2])	Activity (PC-12 [3])	IC50 (PC-12 [4]) [µM]	Activity (PC-12 [5])	Activity (PC-12 [6])	Activity (PC-12 [7])	Activity (PC-12 [8])
3.4		O=C1NC(=O)/C(=C/c2ccc(OCc3ccccc3)cc2)S1							
1.63		COc1ccc(/C=C2\SC(=O)NC2=O)cc1	Not toxic	Not toxic	23				
2.96		CCCOc1ccc(CC2SC(=O)NC2=O)cc1 (stereo unspecified)	Not toxic		45	+/-			
3.21		O=C1NC(=O)/C(=C/c2ccc(OCC3CCCC3)cc2)S1							
2.16		CCOc1ccc(/C=C2\SC(=O)NC2=O)cc1	Not toxic		27	+/-			
2.26		O=C1NC(=O)C(Cc2ccc(OCC3CC3)cc2)S1 (stereo unspecified)	Not toxic	Not toxic	> 100				
2.43		CCOc1ccc(CC2SC(=O)NC2=O)cc1 (stereo unspecified)	Not toxic		> 100	+/-			
1.91		COc1ccc(CC2SC(=O)NC2=O)cc1 (stereo unspecified)	Not toxic	Not toxic	> 100				
	5.07	CC1(COc2ccc(CC3SC(=O)NC3=O)cc2)CCCCC1 (stereo unspecified) [CIGLITAZONE]			20		Active	Active	
1.05		O=C1NC(=O)/C(=C/c2ccc(O)cc2)S1	Not toxic	Not toxic	20				
1.99		O=C1NC(=O)C(Cc2ccccc2)S1 (stereo unspecified)	Not toxic	Not toxic	> 100				
5.31		Cc1c(C)c2c(c(C)c1O)CCC(C)(COc1ccc(/C=C3/SC(=O)NC3=O)cc1)O2 (stereo unspecified)			5		Phosphorylation	Phosphorylation	
1.99		O=C1NC(=O)/C(=C/c2ccc(OCC3CC3)cc2)S1	Not toxic		23	+/-			
3.38		O=C1NC(=O)C(Cc2ccc(OCC3CCCC3)cc2)S1 (stereo unspecified)			25		Phosphorylation	Phosphorylation	
3.09		CC(C)COc1ccc(/C=C2\SC(=O)NC2=O)cc1	Not toxic		16	+/-			
3.94		O=C1NC(=O)C(Cc2ccc(OCC3CCCCC3)cc2)S1 (stereo unspecified)			26	+/-		Release	

logP ([1]; read-out: logP)	logP [1]	SMILES	Activity (PC-12 [2])	Activity (PC-12 [3])	IC50 (PC-12 [4]) [µM]	Activity (PC-12 [5])	Activity (PC-12 [6])	Activity (PC-12 [7])	Activity (PC-12 [8])
2.69		CCCOc1ccc(/C=C2\SC(=O)NC2=O)cc1			7	+/-			+/-
		O=C1N=C(O)S/C1=C\c1ccc(OCC2CCCC2)cc1			10		Phosphorylation	Phosphorylation	
3.36		CC(C)COc1ccc(CC2SC(=O)NC2=O)cc1 (stereo unspecified)		Not toxic	25			Release	
3.67		O=C1NC(=O)C(Cc2ccc(OCc3ccccc3)cc2)S1 (stereo unspecified)	Not toxic	Not toxic	> 100				
3.49		CCC(C)(C)Oc1ccc(/C=C2\SC(=O)NC2=O)cc1			15		Phosphorylation	Phosphorylation	
3.76		CCC(C)(C)Oc1ccc(CC2SC(=O)NC2=O)cc1 (stereo unspecified)			23		Phosphorylation	Phosphorylation	
2.81		O=C1NC(=O)C(Cc2ccc(OCC3CCC3)cc2)S1 (stereo unspecified)		Not toxic	> 100			Release	
1.32		O=C1NC(=O)C(Cc2ccc(O)cc2)S1 (stereo unspecified) [GLITAZONE]	Not toxic		> 100	+/-			
2.29		O=C1NC(=O)C(Cc2ccc(OCC3CCCCO3)cc2)S1 (stereo unspecified)	Not toxic	Not toxic	> 100				
3.66		O=C1N=C(O)S/C1=C\c1ccc(OCC2CCCCC2)cc1			14		Phosphorylation	Phosphorylation	
1.71		O=C1NC(=O)/C(=C/c2ccccc2)S1	Not toxic	Not toxic	> 100				
		O=C1N=C(O)S/C1=C\c1ccc(OCc2ccccc2)cc1	Not toxic	Not toxic	15				
2.02		O=C1N=C(O)S/C1=C\c1ccc(OCC2CCCCO2)cc1 (stereo unspecified)			22		Phosphorylation	Phosphorylation	
4.46		Cc1c(C)c2c(c(C)c1O)CCC(C)(COc1ccc(CC3SC(=O)NC3=O)cc1)O2 (stereo unspecified) [TROGLITAZONE]			15		Active	Active	
2.54		O=C1NC(=O)/C(=C/c2ccc(OCC3CCC3)cc2)S1			13		Phosphorylation	Phosphorylation	

Reference: ChEMBL document CHEMBL1148253, “Structure-activity requirements for the antiproliferative effect of troglitazone derivatives mediated by depletion of intracellular calcium” (Bioorg Med Chem Lett, 2004)
